In PMC9968262 (American Journal of Clinical Dermatology, 2022):
“And” between values parts separate entries of the source, which are not always exact repeats. Equal entries are not always repeated. Where two headings read alike, the source gives them in different places.

Experiments:
Maximal usage PK study = format: in vivo, human; conditions: for steady state achieved by: plasma concentrations, roflumilast cream 0.3% once daily; for Tmax, h (min–max): plasma, Day 15, roflumilast cream 0.3% daily topical, mean (min–max)
Method in brief: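 Open-label, single-arm, 2-week maximal-use study: 0.3% cream at 2 mg/cm2 once each evening to all plaques except the scalp. Subjects were adolescents 12–17 y (≥10% BSA) and adults (≥20% BSA), with IGA ≥3. Plasma was sampled predose and 1, 2, 4, 8 and 24 h post-dose on Days 1 and 15, plus 7, 14 and 21 days after the last dose. Analysis was LC-MS/MS (LLOQ 0.100 ng/mL) with noncompartmental linear trapezoidal methods.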

Phase I/IIa study [1] = format: in vivo, human; conditions: for skin samples with measurable (quantifiable) level: N = 27 skin samples; for Kp at 24 h / concentration at 24 h / concentration at 28 days: human, topical; for Kp at 24 h: skin (punch biopsy) / plasma; for concentration at 24 h / concentration at 28 days: skin (punch biopsy)
Phase I/IIa study [2] = format: in vivo, human; conditions: for plasma concentration, mean (SD): Day 28; for concentration at 24 h / concentration at 28 days: human, plasma, topical
Method in brief: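 Cohort 2 was double-blind and vehicle-controlled: 0.15% or 0.5% cream once daily for 28 days. Patients had psoriasis for >6 months and ≤5% BSA involvement. Day 28 plasma was drawn before application and at 1, 2, 4, 6 and 24 h after the last dose. Parent and N-oxide were quantified by validated LC-MS/MS (LLOQ 0.100 ng/mL).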

DERMIS-1 = format: in vivo, human; conditions: for Week 4 extrapolated AUC24, h*ng/mL / Week 8 extrapolated AUC24, h*ng/mL: predose concentration x 24, mean (SD)
Method in brief: (§1)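 Patients with chronic plaque psoriasis covering 2–20% BSA were randomized 2:1 (double-blind) to 0.3% cream or vehicle. Cream was applied once daily for 8 weeks, including to new lesions. Predose (Ctrough) plasma was sampled at Baseline, Week 4 and Week 8. Parent and N-oxide were measured by validated LC-MS/MS (LLOQ 0.100 ng/mL). AUC24 = observed predose concentration × 24.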

DERMIS-2 = format: in vivo, human; conditions: for Week 4 extrapolated AUC24, h*ng/mL / Week 8 extrapolated AUC24, h*ng/mL: predose concentration x 24, mean (SD)
Method in brief: as §1

[3] = cited from earlier work; for peak plasma concentration (Cmax): healthy volunteers; for elimination half-life: roflumilast administered orally
[4] = tested on: phosphodiesterase 4 (PDE4); conditions: active metabolite; cited from earlier work
[5] = oral 500 µg; cited from earlier work
[6] = cited from earlier work
[7] = at 22 °C; cited from earlier work
[8] = age 6–11 years (N = 1), predose concentration x 24
[9] = age 12–17 years (N = 3), predose plasma (Ctrough), mean (SD)
[10] = age ≥ 18 years (N = 241), predose plasma (Ctrough), mean (SD)
[11] = age 6–11 years (N = 1), predose plasma (Ctrough)
[12] = age 12–17 years (N = 5), predose plasma (Ctrough), mean (SD)
[13] = age ≥ 18 years (N = 244), predose plasma (Ctrough), mean (SD)
[14] = multiple dosing of oral roflumilast 500 µg

For O=C(Nc1c(Cl)c[n+]([O-])cc1Cl)c1ccc(OC(F)F)c(OCC2CC2)c1 [roflumilast N-oxide], the “steady state achieved by” value (Maximal usage PK study) was ≤ 15 days, the “Tmax, h (min–max)” value (Maximal usage PK study; adolescents 12–17 years) was 16.5 (1.0–24.0) h and the “Tmax, h (min–max)” value (Maximal usage PK study; adults ≥18 years) was 12.9 (0–24) h. For the same compound, the “roflumilast N-oxide plasma concentrations relative to roflumilast concentrations” value (Maximal usage PK study; repeat daily topical roflumilast cream 0.3%, steady state) was “eightfold”, the “skin samples with measurable (quantifiable) level” value (from here on “skin samples with measurable”) (Phase I/IIa study [1]) was “only one sample” and the “skin samples with measurable” value (Phase I/IIa study [1]; listed as Roflumilast N-oxide) was “only one skin sample”. The “skin concentrations lower than circulating plasma concentrations” value (Phase I/IIa study [1]; skin LLOQ of 0.2 ng/g, cream 0.15% and 0.5%) was “at least 30 fold”, the “plasma concentration, mean (SD)” value (Phase I/IIa study [2]; roflumilast cream 0.15% (n = 21)) was 5.44 [4.95] ng/mL and the “plasma concentration, mean (SD)” value (Phase I/IIa study [2]; roflumilast cream 0.5% (n = 20)) was 6.52 [4.04] ng/mL. The “Week 8 extrapolated AUC24” value (DERMIS-1; [8]) was 103 ng·h/mL, the “Week 4 extrapolated AUC24, h*ng/mL” value (DERMIS-1; age 12–17 years (N = 3)) was 202 (91.2) h*ng/mL and the “Week 8 extrapolated AUC24, h*ng/mL” value (DERMIS-1; age 12–17 years (N = 3)) was 209 (132) h*ng/mL. For the same compound, the “Week 4 conc., ng/mL” value (DERMIS-1; [9]) was 8.42 (3.80) ng/mL, the “Week 8 conc., ng/mL” value (DERMIS-1; [9]) was 8.71 (5.49) ng/mL and the “Week 4 extrapolated AUC24, h*ng/mL” value (DERMIS-1; age ≥ 18 years (N = 241)) was 288 (310) h*ng/mL. The “Week 8 extrapolated AUC24, h*ng/mL” value (DERMIS-1; age ≥ 18 years (N = 241)) was 242 (290) h*ng/mL, the “Week 4 conc., ng/mL” value (DERMIS-1; [10]) was 11.8 (12.9) ng/mL and the “Week 8 conc.” value (DERMIS-1; [10]) was 9.86 ng/mL and 9.9 ng/mL. For the same compound, the “Week 4 extrapolated AUC24” value (DERMIS-2; [8]) was 576 ng·h/mL, the “Week 8 extrapolated AUC24” value (DERMIS-2; [8]) was 614 ng·h/mL and the “Week 4 conc.” value (DERMIS-2; [11]) was 24.0 ng/mL. The “Week 8 conc.” value (DERMIS-2; [11]) was 25.6 ng/mL, the “Week 4 extrapolated AUC24, h*ng/mL” value (DERMIS-2; age 12–17 years (N = 5)) was 84.6 (58.4) h*ng/mL and the “Week 8 extrapolated AUC24, h*ng/mL” value (DERMIS-2; age 12–17 years (N = 5)) was 161 (174) h*ng/mL. For the same compound, the “Week 4 conc., ng/mL” value (DERMIS-2; [12]) was 3.53 (2.44) ng/mL, the “Week 8 conc., ng/mL” value (DERMIS-2; [12]) was 6.72 (7.24) ng/mL and the “Week 4 extrapolated AUC24, h*ng/mL” value (DERMIS-2; age ≥ 18 years (N = 244)) was 294 (338) h*ng/mL. The “Week 8 extrapolated AUC24, h*ng/mL” value (DERMIS-2; age ≥ 18 years (N = 244)) was 249 (308) h*ng/mL, the “Week 4 conc., ng/mL” value (DERMIS-2; [13]) was 12.2 (14.1) ng/mL and the “Week 8 conc.” value (DERMIS-2; [13]) was 10.2 ng/mL. The “systemic exposure of roflumilast N-oxide relative to roflumilast” value ([3]; intravenous administration of roflumilast) was 7.4 times, the “peak plasma concentration (Cmax)” value [3, 14] was 21.7 ng/mL and the “systemic exposure of roflumilast N-oxide relative to roflumilast” value ([3]; oral administration of roflumilast) was 12.4 times. For the same compound, the elimination half-life [3] was 30 h and the “potency of N-oxide metabolite relative to roflumilast” value [4] was “threefold less potent”.

In the case of O=C(Nc1c(Cl)cncc1Cl)c1ccc(OC(F)F)c(OCC2CC2)c1 [roflumilast], the “steady state achieved by” value (Maximal usage PK study) was ≤ 15 days, the “peak-to-trough ratio (plasma)” value (Maximal usage PK study; steady state (Day 15), topical roflumilast cream 0.3%) was 1.2 and the “skin samples with measurable” value (Phase I/IIa study [1]) was “All but one sample”. It also gave a Kp at 24 h (Phase I/IIa study [1]; 0.15 % cream) of 126, a Kp at 24 h (Phase I/IIa study [1]; 0.5 % cream) of 61.8 and a concentration at 24 h (Phase I/IIa study [1]; 0.15 % cream) of 84 ng/mL. The concentration at 28 days (Phase I/IIa study [1]; 0.15 % cream) was 120 ng/g, the concentration at 24 h (Phase I/IIa study [1]; 0.5 % cream) was 51 ng/mL and the concentration at 28 days (Phase I/IIa study [1]; 0.5 % cream) was 56.1 ng/g. The concentration at 24 h (Phase I/IIa study [2]; 0.15 % cream) was 1.15 ng/mL, the concentration at 28 days (Phase I/IIa study [2]; 0.15 % cream) was 1.03 ng/mL and the concentration at 24 h (Phase I/IIa study [2]; 0.5 % cream) was 0.805 ng/mL. The concentration at 28 days (Phase I/IIa study [2]; 0.5 % cream) was 1.15 ng/mL, the “Week 8 extrapolated AUC24, h*ng/mL” value (DERMIS-1; age ≥ 18 years (N = 241)) was 47.4 (58.3) h*ng/mL and the “Week 4 conc., ng/mL” value (DERMIS-1; [10]) was 2.05 (2.83) ng/mL. The “diarrhea (occurrence)” value [5] was 9.5%, the “nausea (occurrence)” value [5] was 4.7% and the “weight decreased (occurrence)” value [5] was 7.5%. For the same compound, the oral bioavailability ([3]; 500 µg oral dose) was “approximately 79%”, the “time to absorption / peak levels after oral dose” value ([3]; 500 µg oral dose) was “about 1.25 h” and the “time to absorption / peak levels after oral dose” value ([3]; 500 µg oral dose, listed as Roflumilast) was 1 h. For the same compound, the “Cmax in COPD patients higher than in healthy volunteers” value [3, 14] was “about 6%”, the “peak plasma concentration (Cmax)” value [3, 14] was 6.01 ng/mL and the peak-to-trough ratio ([3]; oral administration) was “greater than 10”. The elimination half-life [3] was 17 to 30 h and 17 h, the logP [6] was 3.53 and the water solubility [7] was 0.52 to 0.56 µg/mL.
